Screens from PubChem.
T cell modulator – T cell immune modulation candidate; 2C CD8+ T cell-vesicle binding, flow cytometry; hits give low values; response (vesicle binding), % at 7 µM; 0.068% of 330,000 active;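 active means response, share of CD8 T cells binding vesicles, and their 90th percentile fluorescence all below set limits, cut at about 80% in these data, passing the limit was not always enough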;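 further: values below 100% mean blocked vesicle binding to the CD8+ T cells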
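Material: murine 2C transgenic CD8+ T lymphocytes / Also added: QL9-peptide-loaded Drosophila micro-vesicles bearing Ld, ICAM-1 and B7-1 / Schedule: binding step 1.5 h, 37 °C, antibody labelling 20 min, ice / Signal: flow cytometry, PE anti-B7-1 (FL2) versus Alexa647 anti-CD8 (FL8), PFA-fixed / Evaluation: percent CD8+ FL2 mean versus row control / Benchmarks: naked versus QL9-loaded vesicles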
HDAC3 inhib – human HDAC3 inhibition; inhibition, % at 8.3 µM; 0.15% of 320,000 active; recombinant HDAC3, fluorogenic peptide/trypsin coupled, fluorescence; O15379; in the data active means inhibition above about 26%, passing the limit was not always enough; inconclusive means no clear call, values can overlap the other calls
GASC-1 inh – inhibitors of human GASC-1 (JMJD2C) demethylase. Q9H3R0. 0.069% of 330,000 active. AID 2099. GST-JMJD2C(1-420) H3K9me3 demethylation, DELFIA europium. inhibition, % at 2.35 µM;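 active means more than half of a compound's replicate wells show inhibition beyond 50%, single wells judged on their own value; inconclusive means some, but no more than half, of replicates pass 50% inhibition; inactive means no replicate passes 50% inhibition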;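 further: signal counts dimethyl H3K9 product captured on neutravidin plate; 0% = median of DMSO wells and 100% = 0.3 times that DMSO median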
LANA-H2A inh – blocks KSHV LANA binding to histone H2A/H2B; inhibition, % (no concentration beside the values); cell-free LANA-H2A/H2B peptide, fluorescence polarization; Q9QR71; 0.6% of 320,000 active; in the data active means inhibition mostly above about 10%, no sharp cut-off; inactive means mostly below about 6.7%
Arrestin-AP2 inh – human beta-arrestin and AP2 interaction inhibition; FITC-arrestin peptide / GST-AP2 beads, flow cytometry; AP2 beta2 appendage carries R879A mutation; 0.31% of 340,000 active; inhibition, % at 10 µM;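 active means inhibition above a set limit, near 3 SD of compounds lacking own fluorescence, cut at about 54% in these data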;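 further: plate controls were DMSO wells for no effect and 5 µM unlabelled arrestin peptide for full effect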
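System: GST-AP2 R879A glutathione beads | Also added: FITC-arrestin peptide, 50 nM | Times: 12 min plus 1 h, RT | Signal: Bead flow cytometry, FITC channel | Buffer or medium: PBS with 0.05% Tween 20 and 0.1% BSA | Read-out basis: Percent drop in bead-associated FITC signal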
DSG3 Ab inh – human desmoglein-3 autoantibody binding inhibition | 0.48% of 310,000 active | DSG3-coupled beads, scFv-anti-DSG3-GFP binding, flow cytometry; hits give low values | P32926 | binding (percent of control), % at 10 µM | AID 588358;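 active means binding more than 3 SD below its plate's average and above zero; inconclusive means below that plate limit but binding exactly zero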;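 further: hits lower antibody fragment binding to DSG3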
Target sequence (P32926 whole entry, looked up, the tested form may be a part): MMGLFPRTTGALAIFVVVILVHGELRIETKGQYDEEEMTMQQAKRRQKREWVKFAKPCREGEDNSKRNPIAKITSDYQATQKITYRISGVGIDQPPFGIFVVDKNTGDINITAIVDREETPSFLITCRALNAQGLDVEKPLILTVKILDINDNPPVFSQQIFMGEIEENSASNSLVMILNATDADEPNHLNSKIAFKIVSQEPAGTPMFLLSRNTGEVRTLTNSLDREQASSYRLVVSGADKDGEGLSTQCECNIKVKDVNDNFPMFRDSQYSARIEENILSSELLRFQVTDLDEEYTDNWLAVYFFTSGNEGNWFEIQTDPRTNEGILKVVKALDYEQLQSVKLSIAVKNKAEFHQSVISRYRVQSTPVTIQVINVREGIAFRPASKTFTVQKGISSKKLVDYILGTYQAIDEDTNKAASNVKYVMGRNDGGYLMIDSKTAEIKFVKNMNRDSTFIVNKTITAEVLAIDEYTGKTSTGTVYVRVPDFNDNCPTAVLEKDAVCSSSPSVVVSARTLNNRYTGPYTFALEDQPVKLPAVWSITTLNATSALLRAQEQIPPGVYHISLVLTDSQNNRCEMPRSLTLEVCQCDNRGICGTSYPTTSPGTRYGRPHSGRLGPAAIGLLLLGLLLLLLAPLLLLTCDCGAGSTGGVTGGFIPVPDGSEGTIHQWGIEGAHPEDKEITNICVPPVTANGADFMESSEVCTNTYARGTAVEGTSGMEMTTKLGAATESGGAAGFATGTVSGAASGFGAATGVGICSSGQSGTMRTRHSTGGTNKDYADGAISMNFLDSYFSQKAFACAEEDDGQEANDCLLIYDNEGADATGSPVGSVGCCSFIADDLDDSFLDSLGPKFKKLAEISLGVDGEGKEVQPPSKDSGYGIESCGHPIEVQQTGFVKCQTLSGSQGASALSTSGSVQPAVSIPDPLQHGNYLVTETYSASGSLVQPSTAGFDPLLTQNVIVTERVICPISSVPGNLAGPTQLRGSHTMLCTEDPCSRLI
* marks the source's active call; other numbers are inactive results; i = inactive; u = inconclusive; x = no result given; + = active, no number. The list is not random: actives were taken first. Their share in the collection is about 1.6%.

SMILES	T cell modulator	HDAC3 inhib	GASC-1 inh	LANA-H2A inh	Arrestin-AP2 inh	DSG3 Ab inh
CCCc1nc2sc3c(c2c(=O)n1NC(=O)CCC(=O)OC)CCCC3	399	x	-2	-1	0	95
COc1ccccc1-c1cc(C(=O)N2CCN(S(=O)(=O)c3ccc(C)cc3)CC2)[nH]n1	177	x	9	x	-7	110
COc1cccc(CN2CC(C(=O)NCCC3=CCCCC3)CCC2=O)c1 (stereo not drawn)	418	-6	0	3	37	103
Cc1ccc(NC(=O)/C=C/c2cccs2)c([N+](=O)[O-])c1	249	4	56*	4	-2	x
N#C/C(=C\c1ccc(/C=C(/C#N)c2nn(CCO)c(N)c2C#N)cc1)c1nn(CCO)c(N)c1C#N	105	1	3	0	3	86*
CCSc1nnc(NC(=O)CSc2nncc(=O)n2N)s1	339	-7	-24	6	-1	101
O=C(N/N=C/c1coc2ccc(Cl)cc2c1=O)c1ccc(O)cc1	518	97*	4	-1	-23	x
O=C(C[n+]1ccc2ccccc2c1)c1cccc2ccccc12	147	2	9	2	-10	107
Cc1ccc(SCC(=O)OCC(=O)N(C)C2CCS(=O)(=O)C2)cc1C (stereo not drawn)	279	-4	7	-4	-18	101
Cc1nc(-c2ccc(F)cc2)c(CC(=O)N2CCN(S(=O)(=O)c3cccc(F)c3)CC2)s1	495	x	0	3	-1	100
COc1ccc(OCCN2CCN(C(=O)c3ccc(OC(F)F)c(OC)c3)CC2)cc1	259	-10	3	7	-3	x
O=C(CCc1ccc(S(=O)(=O)NCc2ccccc2)cc1)NCc1ccc2c(c1)OCO2	392	-6	52*	7	1	105
COc1ccc(C(=O)NCc2nnc(SCC(=O)N3CCc4ccccc43)n2C2CCCCC2)cc1	252	0	-13	1	44	89*
OC(CNCc1ccccc1)COCc1ccc(Cl)cc1 (stereo not drawn)	420	-5	-9	3	-2	99
COc1ccc(C(=O)N/N=C\c2coc3ccccc3c2=O)cc1	135	89*	-21	8	12	104
C[C@H](CO)N1C[C@H](C)[C@@H](CN(C)Cc2ccccc2)Oc2ccc(NC(=O)CCCCCC(=O)Nc3ccccc3N)cc2C1=O	420	75*	-2	-4	4	100
Cc1cc(=O)c(C(=O)Nc2ccc(N3CCOCC3)cc2N2CCOCC2)nn1-c1ccccc1Cl	172	3	-7	5	-7	85
COc1ccc2c(c1OC)C(=O)N(c1ccc(C)cc1)C2=O	350	0	-4	16*	-3	93
N#CCC(=O)Nc1ncc(Cc2ccccc2Cl)s1	498	-3	11	33*	33	97
O=C(NCC1CCCO1)c1ccc2c(c1)C(=O)N(c1cccc([N+](=O)[O-])c1)C2=O (stereo not drawn)	160	-6	-6	-4	13	41*
N#CC(C#N)=C/C(C#N)=C(/N)N1CCN(c2ccc(Cl)cc2)CC1	152	4	4	18*	30	97
COCCCn1c(=O)/c(=C\c2ccc(OC(F)F)c(OC)c2)s/c1=C(/C#N)C(N)=O	285	0	-5	29*	-18	102
CCCN1CCC(NC(=O)Nc2cc(Cl)ccc2OC)CC1	628	-7	-2	4	4	98
CCOC(=O)C1CCCN(C/C=C/c2ccccc2)C1 (stereo not drawn)	279	8	2	2	1	116
O=C(c1cc(F)c(F)cc1Cl)N1CCN(c2ncccn2)CC1	218	-11	i	12	43	95
SMILES	T cell modulator	HDAC3 inhib	GASC-1 inh	LANA-H2A inh	Arrestin-AP2 inh	DSG3 Ab inh
CCC(CC)C1=NN2C(=N)/C(=C/c3ccc(OC(=O)c4ccco4)cc3)C(=O)N=C2S1	476	32*	-7	5	-1	99
COc1ccc(S(=O)(=O)Nc2cccc3c2O[C@@H](CN(C)Cc2ccc(C(=O)O)cc2)[C@@H](C)CN([C@H](C)CO)C3=O)cc1	252	9	1	2	x	96
C#CCOCCOCCOCCNc1nc(N2CCN(C(=O)Cn3cc(CC(C)O)nn3)CC2)nc(N2CCN(C(=O)[C@H]([C@@H](C)CC)n3cc(CCCCN)nn3)CC2)n1 (stereo partly drawn)	x	x	x	x	0	107
O=C(Cn1ccc2ccccc2c1=O)NCC1COc2ccccc2O1 (stereo not drawn)	307	-3	-5	-4	3	96
CSc1ccc(S(=O)(=O)NCC(=O)OCC(=O)NCc2cccs2)cc1[N+](=O)[O-]	418	-4	0	-5	-8	103
c1ccc2c(c1)OCC(CNCC1COc3ccccc3O1)O2 (stereo not drawn)	193	2	-18	-5	0	116
CCC1(c2ccccc2)NC(=O)N(CC(=O)NCCN2C(=O)S/C(=C\c3cccnc3)C2=O)C1=O (stereo not drawn)	474	-1	4	8	2	101
O=C(Cn1nc(Cl)nc1Cl)c1ccc(F)cc1	438	-4	-10	-4	-2	100
CC1(c2ccccc2)NC(=O)N(CC(=O)NNC(=O)c2ccccc2F)C1=O (stereo not drawn)	x	x	x	x	42	101
CN1CCN(C2=C(Cl)C(=O)C(c3cnc(N4CCCCC4)s3)=C(Cl)C2=O)CC1	260	17	-7	0	107*	103
OC(CNCCC1C=Nc2ccccc21)Cn1c2ccc(Cl)cc2c2cc(Cl)ccc21 (stereo not drawn)	927	46*	-4	-1	31	129
COc1cc(OC)c(C2CC(=O)N3CN(c4ccc(C)cc4)CSC3=C2C#N)cc1OC (stereo not drawn)	i	-6	-5	0	22	88
O=C(CSC1=NCCS1)c1ccc(Cl)cc1	927	72*	3	-1	22	106
O=CNc1ccccc1	419	2	8	96*	3	99
Cc1cc(-c2ccc(C(C)C)c(S(=O)(=O)Nc3ccccn3)c2)on1	211	-4	-2	-3	-2	102
O=C(CS(=O)(=O)Nc1ccc(F)cc1Cl)Nc1ccc(F)cc1Cl	261	0	19	0	-11	101
O=C(Cn1cccn1)N1CCCC(N2CCN(c3ccccc3F)CC2)C1 (stereo not drawn)	380	-2	-2	0	-35	107
Cc1ccc(S(=O)(=O)N(C)C)cc1NC(=O)C1CCCCC1	634	1	-28	4	18	63*
CCc1ccc(C(c2ccc(CC)cc2)C(Cl)Cl)cc1	599	-7	2	24*	0	106
